Measured values: ChEMBL document CHEMBL1142610, “Phenanthroquinolizidine alkaloids from the roots of Boehmeria pannosa potently inhibit hypoxia-inducible factor-1 in AGS human gastric cancer cells” (J Nat Prod, 2006)
The source made the active and inactive calls. No cut-off for these calls is given here.

How the values were obtained:
[1] = biological target: Aryl hydrocarbon receptor nuclear translocator (Homo sapiens) (UniProt P27540); assay: Inhibition of hypoxia-induced HIF1beta protein accumulation in human AGS cells after 12 hrs by Western blot; type: cell-based
Aryl hydrocarbon receptor nuclear translocator (Homo sapiens), sequence (P27540 whole entry): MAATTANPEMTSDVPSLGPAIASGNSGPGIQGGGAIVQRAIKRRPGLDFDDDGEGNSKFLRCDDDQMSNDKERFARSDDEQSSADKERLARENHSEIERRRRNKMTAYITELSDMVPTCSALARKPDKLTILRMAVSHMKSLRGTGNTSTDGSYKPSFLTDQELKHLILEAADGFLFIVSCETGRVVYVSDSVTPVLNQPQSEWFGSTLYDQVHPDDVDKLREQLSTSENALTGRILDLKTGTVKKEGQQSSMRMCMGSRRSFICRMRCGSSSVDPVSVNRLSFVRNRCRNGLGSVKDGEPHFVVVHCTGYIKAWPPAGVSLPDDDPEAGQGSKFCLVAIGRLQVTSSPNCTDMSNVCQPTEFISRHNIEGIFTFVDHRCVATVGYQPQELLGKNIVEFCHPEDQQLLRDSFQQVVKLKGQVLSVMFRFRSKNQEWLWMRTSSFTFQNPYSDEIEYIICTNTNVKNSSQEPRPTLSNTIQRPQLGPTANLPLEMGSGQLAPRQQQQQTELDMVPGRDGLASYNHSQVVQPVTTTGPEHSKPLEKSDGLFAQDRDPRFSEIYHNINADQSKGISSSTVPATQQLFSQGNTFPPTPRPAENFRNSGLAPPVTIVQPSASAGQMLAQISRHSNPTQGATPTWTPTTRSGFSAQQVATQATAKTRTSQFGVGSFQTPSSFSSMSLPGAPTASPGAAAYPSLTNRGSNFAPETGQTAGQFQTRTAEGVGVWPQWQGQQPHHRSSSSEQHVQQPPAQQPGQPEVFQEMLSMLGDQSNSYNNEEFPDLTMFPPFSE
How it was run: (§1)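 AGS cells plated at 1.5 × 10^5 cells/cm2 and left overnight at 37 °C. Pretreated 1 h with graded concentrations, then 12 h hypoxia (1% O2, 94% N2, 5% CO2, 37 °C). Total lysates (50 µg) run on 6% SDS-PAGE. Blotted with monoclonal anti-HIF-1α or anti-HIF-1β, ECL detection. TOPO I served as loading control. At least three experiments.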

[2] = biological target: T1, Hypoxia inducible factors; HIF-1-alpha, HIF-2-alpha (Homo sapiens, UniProt Q16665+Q99814); assay: Inhibition of hypoxia-induced HIF1 activation in human AGS cells at 300 nM after 16 hrs by pGL3-HRE-luciferase reporter gene assay; type: cell-based
How it was run: (§2)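 AGS cells transiently cotransfected with pGL3-HRE-Luc (six HRE copies from human VEGF gene) plus pRL-CMV, plated 4 × 10^4 cells/well, grown 48 h. Then treated with graded concentrations and held 16 h in hypoxia (1% O2, 94% N2, 5% CO2). Dual-luciferase read-out, firefly normalized to renilla. 17-DMAG positive control. At least three independent experiments.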

[3] = biological target: T1, Hypoxia inducible factors; HIF-1-alpha, HIF-2-alpha; assay: Inhibition of hypoxia-induced HIF1 activation in human AGS cells after 16 hrs by pGL3-HRE-luciferase reporter gene assay; type: cell-based; how it was run: as §2
[4] = biological target: Hypoxia-inducible factor 1-alpha (Homo sapiens) (UniProt Q16665); assay: Inhibition of hypoxia-induced HIF1alpha protein accumulation in human AGS cells after 12 hrs by Western blot; type: cell-based; how it was run: as §1
Hypoxia-inducible factor 1-alpha (Homo sapiens), sequence (Q16665 whole entry, looked up): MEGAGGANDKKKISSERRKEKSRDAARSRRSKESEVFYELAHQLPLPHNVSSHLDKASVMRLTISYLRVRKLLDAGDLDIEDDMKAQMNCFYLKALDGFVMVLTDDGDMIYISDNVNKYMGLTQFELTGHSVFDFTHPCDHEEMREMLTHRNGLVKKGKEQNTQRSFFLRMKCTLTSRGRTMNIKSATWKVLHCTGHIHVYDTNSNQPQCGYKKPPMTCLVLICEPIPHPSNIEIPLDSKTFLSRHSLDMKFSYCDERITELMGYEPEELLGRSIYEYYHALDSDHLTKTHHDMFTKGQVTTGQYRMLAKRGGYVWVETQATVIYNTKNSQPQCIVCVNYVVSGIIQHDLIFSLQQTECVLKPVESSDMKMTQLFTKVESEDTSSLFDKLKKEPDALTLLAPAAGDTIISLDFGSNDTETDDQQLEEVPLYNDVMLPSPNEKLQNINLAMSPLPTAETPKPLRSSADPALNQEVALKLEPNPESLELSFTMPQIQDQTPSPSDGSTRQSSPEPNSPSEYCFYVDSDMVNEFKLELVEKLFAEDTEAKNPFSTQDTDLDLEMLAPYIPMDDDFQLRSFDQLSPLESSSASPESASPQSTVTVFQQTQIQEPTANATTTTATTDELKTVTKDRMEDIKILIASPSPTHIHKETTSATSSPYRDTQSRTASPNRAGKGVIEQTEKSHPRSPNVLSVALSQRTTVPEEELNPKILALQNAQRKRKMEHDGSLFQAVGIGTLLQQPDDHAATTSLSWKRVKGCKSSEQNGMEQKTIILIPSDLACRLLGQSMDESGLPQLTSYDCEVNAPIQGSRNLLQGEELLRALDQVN

[5] = biological target: T1, Hypoxia inducible factors; HIF-1-alpha, HIF-2-alpha; assay: Inhibition of hypoxia-induced HIF1 activation in human AGS cells at 100 nM after 16 hrs by pGL3-HRE-luciferase reporter gene assay; type: cell-based; how it was run: as §2
[6] = system: AGS; assay: Inhibition of hypoxia-induced VEGF expression in human AGS cells after 16 hrs by RT-PCR analysis; type: functional, cell-based
How it was run: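 AGS cells at 1.5 × 10^5 cells/cm2 pretreated 1 h with graded concentrations, then 16 h hypoxia (1% O2). Total RNA isolated and VEGF transcript detected by RT-PCR: 25 cycles (94 °C 30 s, 58 °C 30 s, 72 °C 1 min). Products run on 2% agarose with ethidium bromide staining. At least three experiments.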

[7] = Inhibition of hypoxia-induced HIF1 activation; how it was run: as §2

Structure (SMILES)	Activity [1]	Activity [2]	IC50 [3] [nM]	Activity [4]	Activity [5]	Activity [6]	IC50 [7] [nM]
COc1ccc2c3c(c4cc(OC)c(OC)cc4c2c1)[C@@H](O)[C@H]1CCCCN1C3	inactive	Active	48.1	Dose-dependent effect	–	–	–
COc1ccc2c3c(c4cc(OC)c(OC)cc4c2c1)C[C@H]1CCCCN1C3 [CRYPTOPLEURINE]	inactive	–	8.7	Dose-dependent effect	Active	Dose-dependent effect	–
COc1ccc([C@@H](O)[C@@H](C)Oc2ccc([C@H]3O[C@H](c4ccc(O[C@H](C)[C@H](O)c5ccc6c(c5)OCO6)c(OC)c4)[C@H](C)[C@H]3C)cc2OC)cc1OC [MANASSANTIN B]	–	–	–	–	–	–	3
